Experimental data: ChEMBL document CHEMBL1141378, “Structures of steroidal alkaloid oligoglycosides, robeneosides A and B, and antidiabetogenic constituents from the Brazilian medicinal plant Solanum lycocarpum” (2007)

Assays:
[1] = test system: Rattus norvegicus; assay: Inhibition of increase in serum glucose level in sucrose-loaded Wistar rat at 125 mg/kg, po after 0.5 hrs; format: functional
Procedure, shortened: (§1)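 Male Wistar rats (about 130-150 g) fasted 20-24 h, water allowed. Test sample suspended in 5% acacia solution, given orally at 10 mL/kg; controls get vehicle. Thirty minutes later, 20% (w/v) sucrose at 5 mL/kg po (water for the normal group). Serum taken 0.5, 1 and 2 h after loading; glucose measured by glucose-oxidase method. Means ± SEM; one-way ANOVA with Dunnett's test.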

[2] = test system: Rattus norvegicus; assay: Inhibition of increase in serum glucose level in sucrose-loaded Wistar rat at 125 mg/kg, po after 1 hr; format: functional; procedure, shortened: as §1
[3] = test system: Rattus norvegicus; assay: Inhibition of increase in serum glucose level in sucrose-loaded Wistar rat at 125 mg/kg, po after 2 hrs; format: functional; procedure, shortened: as §1
[4] = test system: Rattus norvegicus; assay: Inhibition of increase in serum glucose level in sucrose-loaded Wistar rat at 500 mg/kg, po after 0.5 hrs; format: functional; procedure, shortened: as §1
[5] = test system: Rattus norvegicus; assay: Inhibition of increase in serum glucose level in sucrose-loaded Wistar rat at 500 mg/kg, po after 1 hr; format: functional; procedure, shortened: as §1
[6] = test system: Rattus norvegicus; assay: Inhibition of increase in serum glucose level in sucrose-loaded Wistar rat at 500 mg/kg, po after 2 hrs; format: functional; procedure, shortened: as §1
[7] = test system: Rattus norvegicus; assay: Inhibition of increase in serum glucose level in sucrose-loaded Wistar rat at 12.5 mg/kg, po after 0.5 hrs; format: functional; procedure, shortened: as §1
[8] = test system: Rattus norvegicus; assay: Inhibition of increase in serum glucose level in sucrose-loaded Wistar rat at 12.5 mg/kg, po after 1hr; format: functional; procedure, shortened: as §1
[9] = test system: Rattus norvegicus; assay: Inhibition of increase in serum glucose level in sucrose-loaded Wistar rat at 12.5 mg/kg, po after 2 hrs; format: functional; procedure, shortened: as §1
[10] = test system: Rattus norvegicus; assay: Inhibition of increase in serum glucose level in sucrose-loaded Wistar rat at 25 mg/kg, po after 0.5 hrs; format: functional; procedure, shortened: as §1
[11] = test system: Rattus norvegicus; assay: Inhibition of increase in serum glucose level in sucrose-loaded Wistar rat at 25 mg/kg, po after 1 hr; format: functional; procedure, shortened: as §1
[12] = test system: Rattus norvegicus; assay: Inhibition of increase in serum glucose level in sucrose-loaded Wistar rat at 25 mg/kg, po after 2 hrs; format: functional; procedure, shortened: as §1
[13] = test system: Rattus norvegicus; assay: Inhibition of increase in serum glucose level in sucrose-loaded Wistar rat at 50 mg/kg, po after 2 hrs; format: functional; procedure, shortened: as §1
[14] = test system: Rattus norvegicus; assay: Inhibition of increase in serum glucose level in sucrose-loaded Wistar rat at 100 mg/kg, po after 2 hrs; format: functional; procedure, shortened: as §1
[15] = test system: Mus musculus; assay: Suppression of gastric emptying in CMC-Na-loaded mouse at 25 mg/kg, po after 30 mins; format: functional, Stomach
Procedure, shortened: (§2)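 Male ddY mice (about 30-32 g) fasted 20-24 h, dosed orally in 5% acacia (10 mL/kg) 30 min before an intragastric meal of 1.5% CMC-Na with 0.05% phenol red (0.5 mL/mouse). Killed 30 min later; stomach homogenized in 0.1 M NaOH, TCA-deproteinized, alkalinized, read at 560 nm. Emptying % calculated against mice killed immediately after the meal. Means ± SEM, Dunnett's test.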

[16] = test system: Mus musculus; assay: Suppression of gastric emptying in CMC-Na-loaded mouse at 50 mg/kg, po after 30 mins; format: functional, Stomach; procedure, shortened: as §2
[17] = test system: Rattus norvegicus; assay: Inhibition of increase in serum glucose level in sucrose-loaded Wistar rat at 50 mg/kg, po after 0.5 hrs; format: functional; procedure, shortened: as §1
[18] = test system: Rattus norvegicus; assay: Inhibition of increase in serum glucose level in sucrose-loaded Wistar rat at 100 mg/kg, po after 0.5 hrs; format: functional; procedure, shortened: as §1
[19] = test system: Rattus norvegicus; assay: Inhibition of increase in serum glucose level in sucrose-loaded Wistar rat at 50 mg/kg, po after 1 hr; format: functional; procedure, shortened: as §1
[20] = test system: Rattus norvegicus; assay: Inhibition of increase in serum glucose level in sucrose-loaded Wistar rat at 100 mg/kg, po after 1 hr; format: functional; procedure, shortened: as §1

Q: How did the Activity [1] turn out when CN(C)C(=N)NC(=N)N [METFORMIN] was run?
A: The Activity was 134.8 mg/dL.

Q: What about the Activity [2] of the same molecule?
A: Its Activity is 136 mg/dL.

Q: And the Activity [3]?
A: The Activity was 115.5 mg/dL.

Q: And the Activity [4]?
A: Its Activity is 113.1 mg/dL.

Q: And the Activity [5]?
A: Its Activity is 105.6 mg/dL.

Q: And the Activity [6]?
A: The Activity was 119.8 mg/dL.

Q: With CCCCNC(=O)NS(=O)(=O)c1ccc(C)cc1 [TOLBUTAMIDE] as the molecule, how does the Activity [7] read?
A: Its Activity is 152.6 mg/dL.

Q: And the Activity [8]?
A: The Activity was 130.5 mg/dL.

Q: And the Activity [9]?
A: The Activity was 114.9 mg/dL.

Q: What about the Activity [10] of the same molecule?
A: The Activity was 138.1 mg/dL.

Q: What about the Activity [11] of the same molecule?
A: The Activity was 106.3 mg/dL.

Q: What about the Activity [12] of the same molecule?
A: The Activity was 99.5 mg/dL.

Q: Which Activity [13] does the source give for C[C@@H]1CC[C@@]2(NC1)O[C@H]1C[C@H]3[C@@H]4CC=C5C[C@@H](O[C@@H]6O[C@H](CO)[C@H](O)[C@H](O[C@@H]7O[C@H](CO)[C@@H](O)[C@H](O)[C@H]7O)[C@H]6O[C@@H]6O[C@@H](C)[C@H](O)[C@@H](O)[C@H]6O)CC[C@]5(C)[C@H]4CC[C@]3(C)[C@H]1[C@@H]2C [SOLASONINE] here?
A: The Activity was 135.4 mg/dL.

Q: What about the Activity [14] of the same molecule?
A: The Activity was 121.9 mg/dL.

Q: What about the Activity [15] of the same molecule?
A: The Activity was 75.4%.

Q: What about the Activity [16] of the same molecule?
A: Its Activity is 74.8%.

Q: And the Activity [10]?
A: Its Activity is 158.8 mg/dL.

Q: And the Activity [17]?
A: Its Activity is 132.7 mg/dL.

Q: What about the Activity [18] of the same molecule?
A: The Activity was 124.7 mg/dL.

Q: What about the Activity [11] of the same molecule?
A: Its Activity is 157.6 mg/dL.

Q: And the Activity [19]?
A: Its Activity is 136.7 mg/dL.

Q: And the Activity [20]?
A: The Activity was 122.4 mg/dL.

Q: And the Activity [12]?
A: Its Activity is 129.5 mg/dL.

Q: With C[C@@H]1CC[C@@]2(NC1)O[C@H]1C[C@H]3[C@@H]4CC=C5C[C@@H](O[C@@H]6O[C@H](CO)[C@@H](O[C@@H]7O[C@@H](C)[C@H](O)[C@@H](O)[C@H]7O)[C@H](O)[C@H]6O[C@@H]6O[C@@H](C)[C@H](O)[C@@H](O)[C@H]6O)CC[C@]5(C)[C@H]4CC[C@]3(C)[C@H]1[C@@H]2C [SOLAMARGINE] as the molecule, how does the Activity [13] read?
A: The Activity was 118.7 mg/dL.

Q: And the Activity [14]?
A: The Activity was 122.3 mg/dL.

Q: What about the Activity [15] of the same molecule?
A: The Activity was 73.7%.

Q: And the Activity [16]?
A: The Activity was 58.4%.

Q: And the Activity [10]?
A: The Activity was 141.7 mg/dL.

Q: What about the Activity [17] of the same molecule?
A: The Activity was 124.3 mg/dL.

Q: And the Activity [18]?
A: The Activity was 118.5 mg/dL.

Q: And the Activity [11]?
A: Its Activity is 139.9 mg/dL.

Q: And the Activity [19]?
A: The Activity was 117.1 mg/dL.

Q: And the Activity [20]?
A: The Activity was 116.6 mg/dL.

Q: And the Activity [12]?
A: Its Activity is 133.7 mg/dL.
